For 24 compounds, inhibition and IC50 results are on record in ChEMBL document CHEMBL1141719, “Naphthylphenstatins as tubulin ligands: synthesis and biological evaluation” (Bioorg Med Chem, 2008).

The inhibition is the percentage by which the read-out fell short of the control. A lower inhibition goes with a weak effect. A word on the IC50: it is the concentration that inhibits the measured activity by half.

Several values for one entry are separate records, joined by “and”; a condition that tells them apart may be missing. Equal values may be shown once.

The species entered for assay [1] is Bos taurus. Nature of the assay: Inhibition of calf brain tubulin polymerization at 20 uM relative to control. In short, it runs like this:
(§1)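 Calf brain microtubule protein was purified by two cycles of temperature-dependent assembly/disassembly. Assay used 1.0 mg/mL MTP in 0.1 M MES, 1 mM EGTA, 1 mM MgCl2, 1 mM β-ME, 1.5 mM GTP, pH 6.7, with 4% DMSO. Ligand was preincubated 30 min at 20 °C, then 10 min on ice, and assembly started by shift from 4 °C to 37 °C. Turbidity was followed against a no-ligand control. Inhibition is percent of control, mean of at least three experiments.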

The subject of a further assay is HeLa. Nature of the assay: Cytotoxicity against human HeLa cells after 72 hrs by XTT assay. Format: functional, cell-based. In short, it runs like this: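 HeLa (1.5 × 10³/well), HT-29 (3 × 10³/well) or A-549 (5 × 10³/well) cells seeded in 100 µL and allowed to attach for 24 h at 37 °C, 5% CO₂. Compounds at a range of concentrations for 72 h. Then XTT/PMS reagent added for 4 h, with absorbance read at 490 nm (reference 655 nm). IC50 is the concentration giving 50% inhibition of proliferation, mean of at least six experiments.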
Background: Tetrazolium dyes change colour on reduction, which living cells bring about.

A further assay deals with A549. In words: Cytotoxicity against human A549 cells after 72 hrs by XTT assay. Format: functional, cell-based.
For the next assay, the system named is HT-29. In words: Cytotoxicity against human HT-29 cells after 72 hrs by XTT assay. Format: functional, cell-based.
For assay [2], the species on record is Bos taurus. In words: Inhibition of calf brain tubulin polymerization at 30 uM relative to control. In short, it runs like this:
as §1

Assay [3] is described as follows: Inhibition of calf brain tubulin polymerization relative to control. Also noted: species or system Bos taurus. In short, it runs like this: as §1
The species named for assay [4] is Bos taurus. In words: Inhibition of calf brain tubulin polymerization at 40 uM relative to control. In short, it runs like this: as §1

`COc1ccc(/C(=N\OC(C)=O)c2ccc3ccccc3c2)c(OC)c1OC`: in the assay listed under Bos taurus [1], the inhibition came to 0%. Further, the IC50 was 1.2 µM with HeLa (Homo sapiens, HeLa, 72 h); 10 µM in the assay on A549 (Homo sapiens, A549, 72 h); greater than 10 µM with A549 (a549); 10 µM in the assay on HT-29 (Homo sapiens, HT-29, 72 h); greater than 10 µM in the assay on HT-29 (ht-29).
Compound `CO/N=C(/c1cc(OC)c(OC)c(OC)c1)c1ccc2ccccc2c1` returned an inhibition in the assay filed under Bos taurus [1] of 4%. The compound further showed a 50% inhibitory concentration (IC50) in the assay on HT-29 (Homo sapiens, HT-29, 72 h) of 1 µM.
For `COc1cc(C(c2ccc3ccccc3c2)n2ccnc2)cc(OC)c1OC` (stereo unspecified), the inhibition in the assay listed under Bos taurus [1] was determined as 0%. The IC50 with HT-29 (Homo sapiens, HT-29, 72 h) is 10 µM; with HT-29 (ht-29), greater than 10 µM.
The compound `CN/N=C(/c1cc(OC)c(OC)c(OC)c1)c1ccc2ccccc2c1` yielded an inhibition in the assay listed under Bos taurus [2] of 31%.
On to `COc1cc(/C(=N/O)c2ccc3ccccc3c2)cc(OC)c1OC`, for which, in the assay filed under Bos taurus [2], the inhibition amounted to 0%. For the same compound, the IC50 in the assay with HeLa (Homo sapiens, HeLa, 72 h) was 1.5 µM; in the assay with A549 (Homo sapiens, A549, 72 h), 10 µM; in the assay on A549 (a549) it was greater than 10 µM; with HT-29 (Homo sapiens, HT-29, 72 h), 1.8 µM.
With `COc1ccc(/C=C\c2cc(OC)c(OC)c(OC)c2)cc1O` [COMBRETASTATIN A4], the inhibition in the assay listed under Bos taurus [1] was determined as 100%. The IC50 amounted to 3 µM in assay [3] and 2.7 µM in the assay on HeLa (Homo sapiens, HeLa, 72 h).
The compound `COc1cc(/C(=N/OC(C)=O)c2ccc3ccccc3c2)cc(OC)c1OC` returned an inhibition in the assay listed under Bos taurus [1] of 38%. The IC50 in the assay on HeLa (Homo sapiens, HeLa, 72 h) worked out at 0.001 µM; in the assay on HT-29 (Homo sapiens, HT-29, 72 h), 1 µM.
Compound `COc1ccc(/C(=N/O)c2ccc3ccccc3c2)c(OC)c1OC` gave an inhibition in the assay filed under Bos taurus [2] of 0%. The IC50 with HeLa (Homo sapiens, HeLa, 72 h) was 0.4 µM; in the assay with A549 (Homo sapiens, A549, 72 h), 10 µM; in the assay on A549 (a549), greater than 10 µM; in the assay with HT-29 (Homo sapiens, HT-29, 72 h), 1 µM.
The compound `COc1ccc(C(OC(C)=O)c2ccc3ccccc3c2)c(OC)c1OC` (stereo unspecified) gave an inhibition in the assay listed under Bos taurus [1] of 26%. The IC50 in the assay on HeLa (Homo sapiens, HeLa, 72 h) was determined as 2.7 µM; in the assay with A549 (Homo sapiens, A549, 72 h) it was 10 µM.
For the compound `COc1cc(/C(=N\OC(C)=O)c2ccc3ccccc3c2)cc(OC)c1OC`, the inhibition in the assay filed under Bos taurus [1] was found to be 10%.
As for `COc1ccc(/C(=N\OC(=O)OC(C)(C)C)c2ccc3ccccc3c2)c(OC)c1OC`, the IC50 with HT-29 (Homo sapiens, HT-29, 72 h) is 10 µM; in the assay with HT-29 (ht-29) it was greater than 10 µM.
Turning to `COc1cc(C(O)c2ccc3ccccc3c2)cc(OC)c1OC` (stereo unspecified), the inhibition in the assay filed under Bos taurus [4] came out at 0%.
Compound `COc1cc(/C(=N/NC(C)=O)c2ccc3ccccc3c2)cc(OC)c1OC` registered an inhibition in the assay listed under Bos taurus [2] of 35%. The IC50 in the assay with HeLa (Homo sapiens, HeLa, 72 h) is 10 µM; in the assay with HeLa (hela), greater than 10 µM; in the assay with A549 (Homo sapiens, A549, 72 h), 10 µM; in the assay with A549 (a549), greater than 10 µM; in the assay with HT-29 (Homo sapiens, HT-29, 72 h), 10 µM; with HT-29 (ht-29), greater than 10 µM.
`COc1ccc(C(=O)c2cc(OC)c(OC)c(OC)c2)cc1O` [PHENSTATIN]: in assay [3], half-maximal inhibition (IC50) was put at 2.5 µM.
For `COc1cc(C(=O)c2ccc3ccccc3c2)cc(OC)c1OC`, the IC50 in assay [3] stood at 1.1 µM; with A549 (a549), 0.043 µM.
`COc1ccc(C(C)(O)c2ccc3ccccc3c2)c(OC)c1OC` (stereo unspecified): the inhibition in the assay listed under Bos taurus [1] is 3%. For the same compound, the IC50 with HeLa (Homo sapiens, HeLa, 72 h) came out at 1 µM; with A549 (Homo sapiens, A549, 72 h) it was 10 µM.
As to `COc1cc(/C(=N/N)c2ccc3ccccc3c2)cc(OC)c1OC`, the inhibition in the assay filed under Bos taurus [2] is 0%. This compound registered an IC50 with HT-29 (Homo sapiens, HT-29, 72 h) of 10 µM.
Take `COc1ccc(C(=O)c2ccc3ccccc3c2)c(OC)c1OC`: the inhibition in the assay listed under Bos taurus [1] is 0.25% and 4%. Further, the IC50 was 4 µM with HeLa (hela); 1.7 µM and > 10 µM with A549 (a549).
`COc1cc(/C(=N\NC(C)=O)c2ccc3ccccc3c2)cc(OC)c1OC`: the inhibition in the assay listed under Bos taurus [1] was 0%.
Still for that read-out and setting: in the case of `COc1ccc(/C(=N\NC(C)=O)c2ccc3ccccc3c2)c(OC)c1OC` it was 0%.
For the compound `COc1cc(/C(=N\OC(=O)OC(C)(C)C)c2ccc3ccccc3c2)cc(OC)c1OC`, in the assay listed under Bos taurus [1], the inhibition came out at 15%. For the same compound, the IC50 in the assay with HT-29 (Homo sapiens, HT-29, 72 h) was 10 µM; with HT-29 (ht-29), greater than 10 µM.
For `COc1cc(C(OC(C)=O)c2ccc3ccccc3c2)cc(OC)c1OC` (stereo unspecified), the inhibition in the assay filed under Bos taurus [1] is 10% and 5%. The IC50 in the assay with HeLa (hela) is 10 µM and 3.8 µM; in the assay with A549 (a549), 1.2 µM and > 10 µM.
Regarding `COc1ccc(/C(=N\N)c2ccc3ccccc3c2)c(OC)c1OC`, the inhibition in the assay filed under Bos taurus [1] was 0%.
In turn, `COc1ccc(C(O)c2ccc3ccccc3c2)c(OC)c1OC` (stereo unspecified) gave an inhibition in the assay filed under Bos taurus [1] of 0%. Besides, the IC50 in the assay on HeLa (Homo sapiens, HeLa, 72 h) is 10 µM; in the assay with A549 (Homo sapiens, A549, 72 h), 10 µM; with A549 (a549), greater than 10 µM.
